These results are taken from ChEMBL document CHEMBL5042469, “Unique Molecular Interaction with the Histone Deacetylase 6 Catalytic Tunnel: Crystallographic and Biological Characterization of a Model Chemotype” (J Med Chem, 2021).

For series [1], the system named is MV4-11. The experiment in a line: Induction of apoptosis in human MV4-11 cells assessed as viable cells at 4 uM incubated for 15 mins by Annexin-V/FITC staining based FACS analysis (reference value: 84.58%). The series is classed as functional. To be noted: MV4-11, 0.25 h, read-out: Activity. An outline of the steps:
(§1)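 MV4-11 cells were dosed, then washed twice in cold PBS and resuspended in binding buffer at 1×10^6 cells/mL. Cells were stained with FITC-annexin V and propidium iodide for 15 min in the dark, diluted with binding buffer and analysed by flow cytometry within 1 h. Quadrants: LL viable, LR early apoptotic, UR late apoptotic. Duplicate experiments averaged; DMSO control.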
(A flow cytometer gives signals particle by particle.)

Series [2] deals with MV4-11. The experiment in a line: Induction of apoptosis in human MV4-11 cells assessed as early apoptotic cells at 0.25 uM incubated for 15 mins by Annexin-V/FITC staining based FACS analysis (reference value: 7.28%). The series is classed as functional. An outline of the steps:
as §1

Series [3] concerns MV4-11. The experiment in a line: Induction of apoptosis in human MV4-11 cells assessed as late apoptotic cells at 0.50 uM incubated for 15 mins by Annexin-V/FITC staining based FACS analysis (reference value: 4.36%). The series is classed as functional. To be noted: dose 0.5 µM, 0.25 h. An outline of the steps:
as §1

Series [4] concerns MV4-11. The experiment in a line: Induction of apoptosis in human MV4-11 cells assessed as late apoptotic cells at 4 uM incubated for 15 mins by Annexin-V/FITC staining based FACS analysis (reference value: 4.36%). To be noted: 0.25 h. The series is classed as functional. An outline of the steps: as §1
A further series concerns the target Histone deacetylase 4 (Homo sapiens, UniProt P56524). The series can be described thus: Inhibition of full length human HDAC4 using FAM-labeled acetylated peptide as substrate by electrophoretic mobility shift assay. An outline of the steps: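 Full-length human HDAC isoform enzymatic assay by electrophoretic mobility shift, using a FAM-labelled acetylated peptide substrate. […] Values are the mean of duplicate experiments with 95% confidence intervals.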

In series [5] the target is T1, Protein deacetylase HDAC6 (Homo sapiens, UniProt Q9UBN7).
T1 sequence (Q9UBN7 whole entry): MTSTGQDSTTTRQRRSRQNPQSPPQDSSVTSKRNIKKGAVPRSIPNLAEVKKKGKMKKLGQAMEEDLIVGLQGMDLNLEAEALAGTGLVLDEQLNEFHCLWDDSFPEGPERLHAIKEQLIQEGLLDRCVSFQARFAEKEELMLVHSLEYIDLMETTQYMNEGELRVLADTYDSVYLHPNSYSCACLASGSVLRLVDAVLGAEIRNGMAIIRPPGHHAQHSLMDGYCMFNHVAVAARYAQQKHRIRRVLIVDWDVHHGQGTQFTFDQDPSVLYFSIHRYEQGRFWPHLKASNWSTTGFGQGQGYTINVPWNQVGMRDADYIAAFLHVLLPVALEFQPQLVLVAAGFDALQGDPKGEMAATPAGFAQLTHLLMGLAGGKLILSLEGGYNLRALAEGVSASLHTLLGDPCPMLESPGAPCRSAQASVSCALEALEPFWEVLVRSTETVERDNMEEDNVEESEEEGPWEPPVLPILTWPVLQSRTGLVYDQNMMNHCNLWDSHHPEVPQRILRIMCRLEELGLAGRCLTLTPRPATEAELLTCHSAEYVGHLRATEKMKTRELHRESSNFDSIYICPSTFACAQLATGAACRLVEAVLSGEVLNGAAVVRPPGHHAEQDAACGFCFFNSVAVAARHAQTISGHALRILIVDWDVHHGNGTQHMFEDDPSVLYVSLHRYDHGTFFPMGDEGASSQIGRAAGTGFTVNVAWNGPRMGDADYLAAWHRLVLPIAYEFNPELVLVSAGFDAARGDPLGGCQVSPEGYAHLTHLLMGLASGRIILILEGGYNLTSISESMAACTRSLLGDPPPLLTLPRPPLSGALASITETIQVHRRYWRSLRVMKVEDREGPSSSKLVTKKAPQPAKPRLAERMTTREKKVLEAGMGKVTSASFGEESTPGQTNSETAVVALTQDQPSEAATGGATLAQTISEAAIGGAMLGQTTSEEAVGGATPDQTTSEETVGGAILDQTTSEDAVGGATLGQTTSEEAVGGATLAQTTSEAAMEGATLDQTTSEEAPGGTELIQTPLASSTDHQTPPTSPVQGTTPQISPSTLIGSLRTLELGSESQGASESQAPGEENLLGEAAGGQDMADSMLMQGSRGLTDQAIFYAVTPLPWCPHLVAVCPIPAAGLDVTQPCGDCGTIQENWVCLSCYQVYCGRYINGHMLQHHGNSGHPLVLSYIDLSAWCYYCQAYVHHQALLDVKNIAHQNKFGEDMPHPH
The experiment in a line: Binding affinity to human HDAC6 by jump dilution assay.

Series [6] concerns MV4-11. The experiment in a line: Induction of apoptosis in human MV4-11 cells assessed as viable cells at 0.50 uM incubated for 15 mins by Annexin-V/FITC staining based FACS analysis (reference value: 35.53%). The series is classed as functional. To be noted: MV4-11, 0.25 h, read-out: Activity. An outline of the steps:
as §1

In series [7] the test system is MV4-11. The experiment in a line: Induction of apoptosis in human MV4-11 cells assessed as viable cells at 1 uM incubated for 15 mins by Annexin-V/FITC staining based FACS analysis (reference value: 35.53%). The series is classed as functional. As to conditions: MV4-11, 0.25 h, read-out: Activity. An outline of the steps: as §1
In series [8] the test system is MV4-11. The series can be described thus: Induction of apoptosis in human MV4-11 cells assessed as viable cells at 2 uM incubated for 15 mins by Annexin-V/FITC staining based FACS analysis (reference value: 35.53%). To be noted: MV4-11, 0.25 h, read-out: Activity. The series is classed as functional. An outline of the steps: as §1
The test system of series [9] is MV4-11. The experiment in a line: Induction of apoptosis in human MV4-11 cells assessed as early apoptotic cells at 0.25 uM incubated for 15 mins by Annexin-V/FITC staining based FACS analysis (reference value: 0.70%). The series is classed as functional. An outline of the steps: as §1
Series [10] concerns MV4-11. The series can be described thus: Induction of apoptosis in human MV4-11 cells assessed as early apoptotic cells at 0.50 uM incubated for 15 mins by Annexin-V/FITC staining based FACS analysis (reference value: 0.70%). The series is classed as functional. To be noted: dose 0.5 µM, 0.25 h. An outline of the steps:
as §1

Series [11] deals with MV4-11. The series can be described thus: Induction of apoptosis in human MV4-11 cells assessed as early apoptotic cells at 4 uM incubated for 15 mins by Annexin-V/FITC staining based FACS analysis (reference value: 0.70%). The series is classed as functional. To be noted: 0.25 h. An outline of the steps: as §1
Series [12] relates to MV4-11. The experiment in a line: Induction of apoptosis in human MV4-11 cells assessed as late apoptotic cells at 4 uM incubated for 15 mins by Annexin-V/FITC staining based FACS analysis (reference value: 4.17%). As to conditions: 0.25 h. The series is classed as functional. An outline of the steps:
as §1

The subject of series [13] is MV4-11. The series can be described thus: Induction of ROS generation in human MV4-11 cells at 10 uM measured over 4 hrs by DCFDA staning based spectrophotometric analysis. The series is classed as functional, cell-based. An outline of the steps: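 MV4-11 cells were washed once in PBS and loaded with DCFDA (33 μM) for 30 min at 37 °C in the dark. Cells were then washed, resuspended in supplemental buffer and dosed with compound. Fluorescence (Ex/Em 485/535) was followed for up to 4 h against a DMSO control.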

Series [14] can be described thus: Stability in human whole blood assessed as compound remaining measured after 60 mins. The series is classed as ADME, tissue-based. To be noted: read-out: Stability.
A short description of series [15]: Half life in human whole blood incubated for 1 hr. The series is classed as ADME, tissue-based. An outline of the steps:
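Compound was incubated in mouse plasma or in pooled human whole blood. […] Triplicate studies, averaged.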

Series [16] deals with T2, Protein deacetylase HDAC6 (Homo sapiens) (UniProt Q9UBN7).
T2 sequence (whole entry): T1 sequence (Q9UBN7 whole entry)
The experiment in a line: Binding affinity to human HDAC6 assessed as residence time by two-step reversible inhibition model.

Series [17] deals with T1, Protein deacetylase HDAC6. The series can be described thus: Inhibition of full length human HDAC6 preincubated for 3 hrs.

Active and inactive are the calls of the source. No cut-off for these calls is given here.

Histone deacetylase 4, sequence (P56524 whole entry, canonical isoform): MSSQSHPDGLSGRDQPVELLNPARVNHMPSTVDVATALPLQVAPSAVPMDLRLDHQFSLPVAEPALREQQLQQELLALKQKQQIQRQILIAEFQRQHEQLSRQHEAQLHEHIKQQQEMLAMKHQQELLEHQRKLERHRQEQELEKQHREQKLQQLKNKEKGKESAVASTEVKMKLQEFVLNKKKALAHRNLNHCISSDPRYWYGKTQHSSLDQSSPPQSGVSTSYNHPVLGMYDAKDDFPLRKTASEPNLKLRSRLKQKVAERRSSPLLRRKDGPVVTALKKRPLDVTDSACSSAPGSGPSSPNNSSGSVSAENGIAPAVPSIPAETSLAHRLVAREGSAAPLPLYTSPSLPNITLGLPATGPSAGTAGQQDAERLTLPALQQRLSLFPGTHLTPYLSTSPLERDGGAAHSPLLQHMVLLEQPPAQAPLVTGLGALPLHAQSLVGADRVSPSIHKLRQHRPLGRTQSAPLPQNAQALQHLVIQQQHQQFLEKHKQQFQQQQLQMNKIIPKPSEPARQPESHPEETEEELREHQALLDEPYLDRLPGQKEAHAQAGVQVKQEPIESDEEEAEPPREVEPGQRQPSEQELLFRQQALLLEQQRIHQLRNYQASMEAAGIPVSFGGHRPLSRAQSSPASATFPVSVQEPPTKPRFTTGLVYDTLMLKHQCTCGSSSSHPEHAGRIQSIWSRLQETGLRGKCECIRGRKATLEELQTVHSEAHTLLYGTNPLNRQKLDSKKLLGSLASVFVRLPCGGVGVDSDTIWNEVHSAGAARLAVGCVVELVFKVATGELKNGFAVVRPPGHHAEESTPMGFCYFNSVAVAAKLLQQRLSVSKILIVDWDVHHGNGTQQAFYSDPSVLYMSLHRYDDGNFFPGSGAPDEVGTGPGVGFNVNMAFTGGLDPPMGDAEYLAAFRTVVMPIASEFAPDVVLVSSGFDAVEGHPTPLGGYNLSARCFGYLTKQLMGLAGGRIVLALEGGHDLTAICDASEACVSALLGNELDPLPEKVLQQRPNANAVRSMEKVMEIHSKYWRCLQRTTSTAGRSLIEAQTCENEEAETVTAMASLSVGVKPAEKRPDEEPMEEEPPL

For `O=C(CCCCCCNC(=O)c1cnc(N(c2ccccc2)c2ccccc2Cl)nc1)NO` [CITARINOSTAT], in the series on MV4-11 [1], the viability at 4 µM is 40.9%. Moreover, the Activity was found to be 7.93% with MV4-11 [2], 5.77% in the series on MV4-11 [3] and 15.54% in the series with MV4-11 [4].

In the case of `O=C(NO)c1ccc(CN(Cc2cccnc2)S(=O)(=O)c2cc(F)c(F)c(F)c2F)cc1`, the results for the IC50 (at Histone deacetylase 4; in series [17]) were greater than 10000 nM and 2 nM, respectively. The molecule further gave a Ki in [5] of 0.7 nM. In the series on MV4-11 [6], the viability at 0.5 µM came out at 28.4%. For the same molecule, the viability at 1 µM with MV4-11 [7] worked out at 17.1%. Further, the viability at 2 µM in the series on MV4-11 [8] amounted to 9.59%. Besides, the Activity was 0.94% in the series on MV4-11 [9], 1.24% with MV4-11 [10], 2.55% with MV4-11 [11] and 19.29% in the series with MV4-11 [12]. In the series on MV4-11 [13], the outcome was Active. The remaining at 1 h in series [14] came out at 68.9%. The molecule further yielded a t1/2 in series [15] of 1.8 h. In addition, the TIME in [16] came out at 2.37 h.

Usually IC50 stands for the midpoint of a concentration-inhibition curve. Usually Ki stands for a dissociation constant, usually derived from enzyme kinetics or from competition with a known ligand.
